From article PMC6445238 (Drug Design, Development and Therapy, 2019)

Assay: MAD study, safety and tolerability
Assay type: in vivo, human
Settings: for Erythema, number of subjects (%) / Headache, number of subjects (%) / Hyperbilirubinemia, number of subjects (%) / Hyperhidrosis, number of subjects (%) / Hypoesthesia, number of subjects (%) / Insomnia, number of subjects (%) / Muscle hemorrhage, number of subjects (%) / Musculoskeletal stiffness, number of subjects (%) / Nausea, number of subjects (%) / Neck pain, number of subjects (%) / Oropharyngeal pain, number of subjects (%) / Subjects with any TEAEs, number of subjects (%) / Vomiting, number of subjects (%) / Abdominal discomfort, number of subjects (%) / Abdominal pain, number of subjects (%) / Anxiety, number of subjects (%) / Back pain, number of subjects (%) / Diarrhea, number of subjects (%) / Dizziness, number of subjects (%) / Epistaxis, number of subjects (%) / Erythema of eyelid, number of subjects (%): N=6
Outline: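 MAD cohorts were 6 active and 2 placebo healthy males, dosed once daily for 7 days, confined day −1 to day 8, with follow-up on day 14. Safety was monitored by vital signs, clinical labs, 12-lead ECG, physical exams, and AEs reported by subjects or observed by investigators. AEs were coded with MedDRA 19.1. Counts are given as subjects with AEs, % of the safety population. Placebo subjects were pooled.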

For Cc1nn(Cc2ccc(Br)cc2)c(C)c1NC(=O)CSc1ccccc1 [KM-819], the “Erythema, number of subjects (%)” value (100 mg QD 7 days, young) was 0, the “Headache, number of subjects (%)” value (100 mg QD 7 days, young) was 1 (16.7) and the “Hyperbilirubinemia, number of subjects (%)” value (shortened to “Hyperbilirubinemia … (%)”) (100 mg QD 7 days, young) was 0. For the same compound, the “Hyperhidrosis, number of subjects (%)” value (100 mg QD 7 days, young) was 0, the “Hypoesthesia, number of subjects (%)” value (100 mg QD 7 days, young) was 0 and the “Insomnia, number of subjects (%)” value (100 mg QD 7 days, young) was 0. For the same compound, the “Muscle hemorrhage, number of subjects (%)” value (shortened to “Muscle hemorrhage … (%)”) (100 mg QD 7 days, young) was 0, the “Musculoskeletal stiffness, number of subjects (%)” value (from here on “Musculoskeletal stiffness … (%)”) (100 mg QD 7 days, young) was 0 and the “Nausea, number of subjects (%)” value (100 mg QD 7 days, young) was 1 (16.7). The “Neck pain, number of subjects (%)” value (100 mg QD 7 days, young) was 0, the “Oropharyngeal pain, number of subjects (%)” value (“Oropharyngeal pain … (%)” for short) (100 mg QD 7 days, young) was 0 and the “Subjects with any TEAEs, number of subjects (%)” value (from here on “Subjects with any TEAEs … (%)”) (100 mg QD 7 days, young) was 4 (66.7). For the same compound, the “Vomiting, number of subjects (%)” value (100 mg QD 7 days, young) was 0, the “Abdominal discomfort, number of subjects (%)” value (shortened to “Abdominal discomfort … (%)”) (200 mg QD 7 days, elderly) was 0 and the “Abdominal pain, number of subjects (%)” value (200 mg QD 7 days, elderly) was 1 (16.7). For the same compound, the “Anxiety, number of subjects (%)” value (200 mg QD 7 days, elderly) was 0, the “Back pain, number of subjects (%)” value (200 mg QD 7 days, elderly) was 2 (33.3) and the “Diarrhea, number of subjects (%)” value (200 mg QD 7 days, elderly) was 1 (16.7). For the same compound, the “Dizziness, number of subjects (%)” value (200 mg QD 7 days, elderly) was 0, the “Epistaxis, number of subjects (%)” value (200 mg QD 7 days, elderly) was 0 and the “Erythema of eyelid, number of subjects (%)” value (“Erythema of eyelid … (%)” below) (200 mg QD 7 days, elderly) was 0. For the same compound, the “Erythema, number of subjects (%)” value (200 mg QD 7 days, elderly) was 0, the “Headache, number of subjects (%)” value (200 mg QD 7 days, elderly) was 1 (16.7) and the “Hyperbilirubinemia … (%)” value (200 mg QD 7 days, elderly) was 0. The “Hyperhidrosis, number of subjects (%)” value (200 mg QD 7 days, elderly) was 0, the “Hypoesthesia, number of subjects (%)” value (200 mg QD 7 days, elderly) was 0 and the “Insomnia, number of subjects (%)” value (200 mg QD 7 days, elderly) was 1 (16.7). The “Muscle hemorrhage … (%)” value (200 mg QD 7 days, elderly) was 1 (16.7), the “Musculoskeletal stiffness … (%)” value (200 mg QD 7 days, elderly) was 0 and the “Nausea, number of subjects (%)” value (200 mg QD 7 days, elderly) was 0. The “Neck pain, number of subjects (%)” value (200 mg QD 7 days, elderly) was 1 (16.7), the “Oropharyngeal pain … (%)” value (200 mg QD 7 days, elderly) was 0 and the “Subjects with any TEAEs … (%)” value (200 mg QD 7 days, elderly) was 3 (50.0). The “Vomiting, number of subjects (%)” value (200 mg QD 7 days, elderly) was 0, the “Abdominal discomfort … (%)” value (200 mg QD 7 days, young) was 1 (16.7) and the “Abdominal pain, number of subjects (%)” value (200 mg QD 7 days, young) was 0. The “Anxiety, number of subjects (%)” value (200 mg QD 7 days, young) was 0, the “Back pain, number of subjects (%)” value (200 mg QD 7 days, young) was 1 (16.7) and the “Diarrhea, number of subjects (%)” value (200 mg QD 7 days, young) was 0. For the same compound, the “Dizziness, number of subjects (%)” value (200 mg QD 7 days, young) was 2 (33.3), the “Epistaxis, number of subjects (%)” value (200 mg QD 7 days, young) was 0 and the “Erythema of eyelid … (%)” value (200 mg QD 7 days, young) was 0. The “Erythema, number of subjects (%)” value (200 mg QD 7 days, young) was 0, the “Headache, number of subjects (%)” value (200 mg QD 7 days, young) was 5 (83.3) and the “Hyperbilirubinemia … (%)” value (200 mg QD 7 days, young) was 1 (16.7). For the same compound, the “Hyperhidrosis, number of subjects (%)” value (200 mg QD 7 days, young) was 0, the “Hypoesthesia, number of subjects (%)” value (200 mg QD 7 days, young) was 2 (33.3) and the “Insomnia, number of subjects (%)” value (200 mg QD 7 days, young) was 0. The “Muscle hemorrhage … (%)” value (200 mg QD 7 days, young) was 0, the “Musculoskeletal stiffness … (%)” value (200 mg QD 7 days, young) was 1 (16.7) and the “Nausea, number of subjects (%)” value (200 mg QD 7 days, young) was 4 (66.7). The “Neck pain, number of subjects (%)” value (200 mg QD 7 days, young) was 0, the “Oropharyngeal pain … (%)” value (200 mg QD 7 days, young) was 1 (16.7) and the “Subjects with any TEAEs … (%)” value (200 mg QD 7 days, young) was 5 (83.3). For the same compound, the “Vomiting, number of subjects (%)” value (200 mg QD 7 days, young) was 4 (66.7), the “Abdominal discomfort … (%)” value (400 mg QD 7 days, young) was 0 and the “Abdominal pain, number of subjects (%)” value (400 mg QD 7 days, young) was 0. The “Anxiety, number of subjects (%)” value (400 mg QD 7 days, young) was 0, the “Back pain, number of subjects (%)” value (400 mg QD 7 days, young) was 1 (16.7) and the “Diarrhea, number of subjects (%)” value (400 mg QD 7 days, young) was 0. For the same compound, the “Dizziness, number of subjects (%)” value (400 mg QD 7 days, young) was 0, the “Epistaxis, number of subjects (%)” value (400 mg QD 7 days, young) was 1 (16.7) and the “Erythema of eyelid … (%)” value (400 mg QD 7 days, young) was 1 (16.7). The “Erythema, number of subjects (%)” value (400 mg QD 7 days, young) was 0, the “Headache, number of subjects (%)” value (400 mg QD 7 days, young) was 4 (66.7) and the “Hyperbilirubinemia … (%)” value (400 mg QD 7 days, young) was 0. The “Hyperhidrosis, number of subjects (%)” value (400 mg QD 7 days, young) was 1 (16.7), the “Hypoesthesia, number of subjects (%)” value (400 mg QD 7 days, young) was 0 and the “Insomnia, number of subjects (%)” value (400 mg QD 7 days, young) was 0. For the same compound, the “Muscle hemorrhage … (%)” value (400 mg QD 7 days, young) was 0, the “Musculoskeletal stiffness … (%)” value (400 mg QD 7 days, young) was 1 (16.7) and the “Nausea, number of subjects (%)” value (400 mg QD 7 days, young) was 0. The “Neck pain, number of subjects (%)” value (400 mg QD 7 days, young) was 0, the “Oropharyngeal pain … (%)” value (400 mg QD 7 days, young) was 0 and the “Subjects with any TEAEs … (%)” value (400 mg QD 7 days, young) was 5 (83.3). For the same compound, the “Vomiting, number of subjects (%)” value (400 mg QD 7 days, young) was 0, the “subjects withdrawn due to AEs” value (MAD, headache) was 2 and the “serious adverse events (SAEs) reported” value (MAD, headache, considered unlikely related to KM-819) was 1.
